Laboratory results reported in ChEMBL document CHEMBL3739417, “Synthesis and biological evaluation of novel 4,5-disubstituted 2H-1,2,3-triazoles as cis-constrained analogues of combretastatin A-4” (2015).

Assays:
Type in all cases: functional
[1] = Growth inhibition of human UO31 cells after 48 hrs by sulforhodamine B assay; conditions: UO-31, 48 h
In short: (§1)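 NCI-60 panel screen by SRB assay (Rubinstein method). Percentage growth taken from optical density of SRB colour, read before and 48 hrs after exposure to compound or vehicle control. All analogues first screened at 10^-5 M. Analogues giving 60% growth inhibition at that level in at least eight lines then went to a five-concentration dose-response study.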

[2] = system: SR; assay: Growth inhibition of human SR cells after 48 hrs by sulforhodamine B assay; in short: as §1
[3] = Growth inhibition of human HL-60(TB) cells after 48 hrs by sulforhodamine B assay; conditions: HL-60, 48 h; in short: as §1
[4] = system: NCI-H23; assay: Growth inhibition of human NCI-H23 cells after 48 hrs by sulforhodamine B assay; conditions: NCI-H23, 48 h; in short: as §1
[5] = system: MDA-MB-468; assay: Growth inhibition of human MDA-MB-468 cells after 48 hrs by sulforhodamine B assay; conditions: MDA-MB-468, 48 h; in short: as §1
[6] = Growth inhibition of human HOP92 cells after 48 hrs by sulforhodamine B assay; conditions: HOP-92, 48 h; in short: as §1
[7] = Growth inhibition of human IGROV1 cells after 48 hrs by sulforhodamine B assay; conditions: IGROV-1, 48 h; in short: as §1
[8] = Growth inhibition of human HCT15 cells after 48 hrs by sulforhodamine B assay; conditions: HCT-15, 48 h; in short: as §1
[9] = system: A498; assay: Growth inhibition of human A498 cells after 48 hrs by sulforhodamine B assay; conditions: A498, 48 h
In short: (§2)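 NCI-60 sulforhodamine B screen. Compounds were first tested at a single dose of 10⁻⁵ M; hits, defined as ≥60% growth inhibition in at least eight lines, went on to a five-concentration dose–response. SRB optical density was read before and 48 h after exposure to compound or vehicle. Percentage growth was calculated from OD.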

[10] = system: CCRF-CEM; assay: Growth inhibition of human CCRF-CEM cells after 48 hrs by sulforhodamine B assay; in short: as §1
[11] = Growth inhibition of human HCC2998 cells after 48 hrs by sulforhodamine B assay; conditions: HCC 2998, 48 h; in short: as §1
[12] = Growth inhibition of human SW620 cells after 48 hrs by sulforhodamine B assay; conditions: SW-620, 48 h; in short: as §1
[13] = Growth inhibition of human SNB75 cells after 48 hrs by sulforhodamine B assay; conditions: SNB-75, 48 h; in short: as §1
[14] = system: CAKI-1; assay: Growth inhibition of human CAKI-1 cells after 48 hrs by sulforhodamine B assay; conditions: CAKI-1, 48 h; in short: as §1
[15] = Growth inhibition of human RPMI8226 cells after 48 hrs by sulforhodamine B assay; conditions: RPMI-8226, 48 h; in short: as §1
[16] = Growth inhibition of human NCI-ADR-RES cells after 48 hrs by sulforhodamine B assay; in short: as §1
[17] = system: KM12; assay: Growth inhibition of human KM12 cells after 48 hrs by sulforhodamine B assay; conditions: KM12, 48 h; in short: as §1
[18] = Growth inhibition of human LOXIMVI cells after 48 hrs by sulforhodamine B assay; conditions: LOX IMVI; in short: as §1
[19] = system: 786-0; assay: Growth inhibition of human 786-0 cells after 48 hrs by sulforhodamine B assay; conditions: 786-0, 48 h; in short: as §1
[20] = Growth inhibition of human HOP62 cells after 48 hrs by sulforhodamine B assay; conditions: HOP-62, 48 h; in short: as §1
[21] = system: HT-29; assay: Growth inhibition of human HT-29 cells after 48 hrs by sulforhodamine B assay; conditions: HT-29, 48 h; in short: as §1
[22] = Growth inhibition of human COLO205 cells after 48 hrs by sulforhodamine B assay; conditions: COLO 205, 48 h; in short: as §1
[23] = Growth inhibition of human SF295 cells after 48 hrs by sulforhodamine B assay; conditions: SF-295, 48 h; in short: as §1
[24] = system: MDA-MB-231; assay: Growth inhibition of human MDA-MB-231 cells after 48 hrs by sulforhodamine B assay; conditions: MDA-MB-231, 48 h; in short: as §1
[25] = system: MDA-MB-435; assay: Growth inhibition of human MDA-MB-435 cells after 48 hrs by sulforhodamine B assay; conditions: MDA-MB-435, 48 h; in short: as §2
[26] = system: U-251; assay: Growth inhibition of human U251 cells after 48 hrs by sulforhodamine B assay; conditions: U-251, 48 h; in short: as §1
[27] = Growth inhibition of human MOLT4 cells after 48 hrs by sulforhodamine B assay; conditions: MOLT-4, 48 h; in short: as §1
[28] = system: SK-MEL-2; assay: Growth inhibition of human SK-MEL-2 cells after 48 hrs by sulforhodamine B assay; conditions: SK-MEL-2, 48 h; in short: as §1
[29] = system: MCF7; assay: Growth inhibition of human MCF7 cells after 48 hrs by sulforhodamine B assay; conditions: MCF7, 48 h; in short: as §1
[30] = Growth inhibition of human OVCAR3 cells after 48 hrs by sulforhodamine B assay; conditions: OVCAR-3, 48 h; in short: as §2
[31] = system: A549; assay: Growth inhibition of human A549/ATCC cells after 48 hrs by sulforhodamine B assay; conditions: A549, 48 h; in short: as §1
[32] = Growth inhibition of human SF268 cells after 48 hrs by sulforhodamine B assay; conditions: SF-268, 48 h; in short: as §1
[33] = system: NCI-H460; assay: Growth inhibition of human NCI-H460 cells after 48 hrs by sulforhodamine B assay; conditions: NCI-H460, 48 h; in short: as §1
[34] = system: ACHN; assay: Growth inhibition of human ACHN cells after 48 hrs by sulforhodamine B assay; in short: as §1
[35] = Growth inhibition of human HCT116 cells after 48 hrs by sulforhodamine B assay; conditions: HCT-116, 48 h; in short: as §1
[36] = Growth inhibition of human PC3 cells after 48 hrs by sulforhodamine B assay; conditions: PC-3, 48 h; in short: as §1
[37] = system: K562; assay: Growth inhibition of human K562 cells after 48 hrs by sulforhodamine B assay; conditions: K562, 48 h; in short: as §1
[38] = read-out: LD50 (the source's name)

COc1cc(-c2n[nH]nc2-c2ccc3c(c2)OCO3)cc(OC)c1OC gave a GI50 [1] of 0.66 µM, an LC50 (concentration killing 50% of cells) ([1]; read-out: LD50) of over 100 µM and a GI50 [2] of 0.04 µM. The LC50 (concentration giving 50% net cell kill) ([2]; read-out: LD50) was over 100 µM, the GI50 [3] was 0.2 µM and the CC50 [3, 38] was over 100 µM. For the same molecule, the GI50 [4] was 0.77 µM, the LC50 (concentration giving 50% cell kill) ([4]; read-out: LD50) was over 100 µM and the GI50 [5] was 0.23 µM. It also gave a CC50 [5, 38] of over 100 µM, a GI50 [6] of 0.12 µM and a CC50 [6, 38] of over 100 µM. For the same molecule, the GI50 [7] was over 100 µM, the CC50 [7, 38] was over 100 µM and the GI50 [8] was 0.13 µM. The CC50 [8, 38] was over 100 µM, the GI50 [9] was 0.34 µM and the LC50 (50% net cell kill) ([9]; read-out: LD50) was over 100 µM. For the same molecule, the GI50 [10] was 0.28 µM, the LC50 (concentration killing 50% of cells) ([10]; read-out: LD50) was over 100 µM and the GI50 [11] was over 100 µM. It also gave a CC50 [11, 38] of over 100 µM, a GI50 [12] of 0.11 µM and an LD50 (concentration killing 50% of cells) [12] of over 100 µM. The GI50 [13] was 0.08 µM, the CC50 [13, 38] was over 100 µM and the GI50 [14] was 0.32 µM. It also gave a CC50 [14, 38] of over 100 µM, a GI50 [15] of 0.33 µM and a CC50 [15, 38] of over 100 µM. The GI50 [16] was 0.08 µM, the CC50 [16, 38] was over 100 µM and the GI50 [17] was 0.07 µM. For the same molecule, the LC50 (concentration killing 50% of cells) ([17]; read-out: LD50) was over 100 µM, the GI50 [18] was 0.55 µM and the CC50 [18, 38] was over 100 µM. The GI50 [19] was 0.62 µM, the LC50 (concentration killing 50% of cells) ([19]; read-out: LD50) was over 100 µM and the GI50 [20] was 0.34 µM. The LC50 (concentration killing 50% of cells) ([20]; read-out: LD50) was over 100 µM, the GI50 [21] was 0.39 µM and the LC50 (concentration killing 50% of cells) ([21]; read-out: LD50) was over 100 µM. It also gave a GI50 [22] of 0.31 µM, a CC50 [22, 38] of over 100 µM and a GI50 [23] of 0.1 µM. The CC50 [23, 38] was over 100 µM, the GI50 [24] was 0.53 µM and the CC50 [24, 38] was over 100 µM. For the same molecule, the GI50 [25] was 0.09 µM, the LC50 (concentration killing 50% of cells) ([25]; read-out: LD50) was over 100 µM and the GI50 [26] was 0.3 µM. The CC50 [26, 38] was over 100 µM, the GI50 [27] was 0.57 µM and the CC50 [27, 38] was over 100 µM. The GI50 [28] was 0.02 µM, the CC50 [28, 38] was over 100 µM and the GI50 [29] was 0.08 µM. For the same molecule, the CC50 [29, 38] was over 100 µM, the GI50 [30] was 0.43 µM and the LC50 (concentration giving 50% net cell kill) ([30]; read-out: LD50) was over 100 µM. It also gave a GI50 [31] of 0.29 µM, a CC50 [31, 38] of over 100 µM and a GI50 [32] of over 100 µM. It also gave a CC50 [32, 38] of over 100 µM, a GI50 [33] of 0.34 µM and a CC50 [33, 38] of over 100 µM. It also gave a GI50 [34] of 0.71 µM, a CC50 [34, 38] of over 100 µM and a GI50 [35] of 0.18 µM. For the same molecule, the CC50 [35, 38] was over 100 µM, the GI50 [36] was 0.26 µM and the CC50 [36, 38] was over 100 µM. It also gave a GI50 [37] of 0.05 µM and a CC50 [37, 38] of over 100 µM.
